Activity calls are given as the source filed them. No rule for the calls is given here.
Assays:
Staphylococcus aureus = experiment: Antibacterial activity against multidrug resistant Staphylococcus aureus ATCC BAA-44 after 6 to 8 hrs; format: functional, organism-based
[1] = Cytotoxicity against human THLE3 cells after 48 hrs by Alamar blue assay; format: cell-based
Outline: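 THLE-3 cells, grown in BEBM with the BEGM kit and 10% FBS, were seeded at 1,500 cells/well and allowed 24 h at 37°C, 5% CO2. Compounds were then added at 100 µM to 46 nM final (3-fold steps, 0.1% DMSO) for 48 h. […] CC50 is the log-average of at least triplicate runs.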

[2] = molecular target: T1, Thiosulfate sulfurtransferase (Homo sapiens, UniProt Q16762); experiment: Inhibition of refolded rhodanese (unknown origin) preincubated with Escherichia coli GroEL/GroES for 60 mins by measuring […] after 20 to 40 mins by spectrometric analysis
T1 sequence (Q16762 whole entry): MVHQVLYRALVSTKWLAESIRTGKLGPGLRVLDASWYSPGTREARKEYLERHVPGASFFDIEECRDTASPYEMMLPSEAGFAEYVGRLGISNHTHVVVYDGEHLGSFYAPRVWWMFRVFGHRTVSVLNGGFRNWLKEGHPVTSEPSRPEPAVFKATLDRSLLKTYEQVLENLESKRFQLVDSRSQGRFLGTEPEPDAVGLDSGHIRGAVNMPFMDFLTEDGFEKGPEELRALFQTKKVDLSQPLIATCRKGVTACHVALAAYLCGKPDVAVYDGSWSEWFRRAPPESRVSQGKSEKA

[3] = Inhibition of refolded MDH (unknown origin) preincubated with Escherichia coli GroEL/GroES for 45 mins using sodium mesoxalate as substrate by spectrometric analysis; design: species or system Homo sapiens
Outline: (§1)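 Chaperonin-mediated refolding of denatured MDH, coupled to MDH enzymatic activity as the reporter. Human HSP60/10 (HSP60 without its 26-residue mitochondrial signal peptide) or E. coli GroEL/ES was used, with GroEL tetradecamer at 50 nM (700 nM subunits) during the refolding cycle. IC50s from replicate dose-response curves were averaged as logs after ROUT outlier removal.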

Klebsiella pneumoniae = experiment: Antibacterial activity against Klebsiella pneumoniae ATCC 13883 after 6 to 8 hrs; format: functional, organism-based
Outline: (§2)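 Stagnant liquid-culture proliferation assay at 37°C in broth cation-adjusted with 25 mg/L Ca²⁺ and 12.5 mg/L Mg²⁺, with compounds stamped into the wells. […] OD600 turbidity was read at 6–8 h (K. pneumoniae, E. cloacae, P. aeruginosa) or 24 h (A. baumannii). EC50 came from non-linear regression, averaged in log form over replicates.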

Acinetobacter baumannii = experiment: Antibacterial activity against Acinetobacter baumannii ATCC 19606 after 24 hrs; format: functional, organism-based; conditions: ATCC 19606 = CIP 70.34 = JCM 6841; outline: as §2
Pseudomonas aeruginosa = experiment: Antibacterial activity against Pseudomonas aeruginosa ATCC 10145 after 6 to 8 hrs; format: functional, organism-based; outline: as §2
Enterobacter cloacae = experiment: Antibacterial activity against Enterobacter cloacae subsp. cloacae ATCC 13047 after 6 to 8 hrs; format: functional, organism-based; outline: as §2
HSP60/HSP10 = HSP60/HSP10 (Homo sapiens, UniProt P10809); experiment: Inhibition of human N-terminal octa-His-tagged HSP60 expressed in Escherichia coli Rosetta(DE3) pLysS/human HSP10 expressed in Escherichia coli Rosetta(DE3) assessed as reduction in HSP60/HSP10-mediated denatured MDH refolding by measuring MDH enzyme activity using sodium mesoxalate as substrate after 40 to 60 mins by spectrometric analysis; outline: as §1
Sequence of HSP60/HSP10 (P10809 whole entry): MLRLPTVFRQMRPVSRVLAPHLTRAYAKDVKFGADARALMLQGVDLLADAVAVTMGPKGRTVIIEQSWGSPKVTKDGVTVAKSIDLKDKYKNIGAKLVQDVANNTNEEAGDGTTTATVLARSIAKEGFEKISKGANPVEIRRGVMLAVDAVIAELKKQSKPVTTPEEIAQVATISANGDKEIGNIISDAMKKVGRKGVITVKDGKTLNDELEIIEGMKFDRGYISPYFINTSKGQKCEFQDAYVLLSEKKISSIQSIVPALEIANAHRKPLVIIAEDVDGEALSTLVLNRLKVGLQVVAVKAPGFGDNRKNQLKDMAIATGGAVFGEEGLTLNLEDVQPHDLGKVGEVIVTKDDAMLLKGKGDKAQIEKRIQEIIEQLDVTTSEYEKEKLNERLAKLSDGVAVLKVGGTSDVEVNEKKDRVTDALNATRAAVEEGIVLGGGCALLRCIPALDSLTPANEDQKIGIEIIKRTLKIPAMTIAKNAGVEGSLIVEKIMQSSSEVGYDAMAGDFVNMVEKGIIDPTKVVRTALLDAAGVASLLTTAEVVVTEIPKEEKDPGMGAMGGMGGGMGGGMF
Sequence of HSP60/HSP10 (P61604 whole entry, further chain): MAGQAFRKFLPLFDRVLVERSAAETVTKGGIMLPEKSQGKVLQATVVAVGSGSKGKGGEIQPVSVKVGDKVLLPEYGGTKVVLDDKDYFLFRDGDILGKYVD

Compound | EC50 (Staphylococcus aureus) [µM] | CC50 at 48 h [1] [µM] | IC50 [2] [µM] | IC50 [3] [µM] | Activity (Klebsiella pneumoniae) | Activity (Acinetobacter baumannii) | Activity (Pseudomonas aeruginosa) | Activity (Enterobacter cloacae) | IC50 (HSP60/HSP10) [µM]
O=S(=O)(Nc1ccc(-c2nc3cc(NS(=O)(=O)c4ccc(Cl)s4)ccc3o2)cc1)c1cccc(C(F)(F)F)c1 | 2.3 | 27 | > 100 | > 63 |  |  |  |  | 
COc1ccc(S(=O)(=O)Nc2ccc(-c3nc4cc(NS(=O)(=O)c5ccc(OC)cc5)ccc4o3)cc2)cc1 |  |  |  |  | inactive | inactive | inactive | inactive | 
O=S(=O)(Nc1ccc(-c2nc3cc(NS(=O)(=O)c4cccc5nsnc45)ccc3o2)cc1)c1cccc2nsnc12 |  |  |  |  | inactive | inactive | inactive | inactive | 
O=S(=O)(Nc1ccc(-c2nc3cc(NS(=O)(=O)c4ccc5nsnc5c4)ccc3o2)cc1)c1ccc2nsnc2c1 |  |  |  |  | inactive | inactive | inactive | inactive | 
O=C(O)c1ccccc1S(=O)(=O)Nc1ccc(-c2nc3cc(NS(=O)(=O)c4ccccc4C(=O)O)ccc3o2)cc1 |  |  |  |  | inactive | inactive | inactive | inactive | 
O=S(=O)(Cc1ccccc1)Nc1ccc(-c2nc3cc(NS(=O)(=O)Cc4ccccc4)ccc3o2)cc1 |  |  |  |  | inactive | inactive | inactive | inactive | 
O=c1ccc2cc(S(=O)(=O)Nc3ccc(-c4nc5cc(NS(=O)(=O)c6ccc7oc(=O)ccc7c6)ccc5o4)cc3)ccc2o1 |  |  |  |  | inactive | inactive | inactive | inactive | 
COc1ccccc1S(=O)(=O)Nc1ccc(-c2nc3cc(NS(=O)(=O)c4ccccc4OC)ccc3o2)cc1 |  |  |  |  | inactive | inactive | inactive | inactive | 
O=S(=O)(Nc1ccc(-c2nc3cc(NS(=O)(=O)c4ccccc4Cl)ccc3o2)cc1)c1ccccc1Cl |  |  |  |  | inactive | inactive | inactive | inactive | 
O=S(=O)(Nc1ccc2oc(-c3ccc(NS(=O)(=O)c4cccc5nonc45)cc3)nc2c1)c1ccc(Cl)s1 | 4.5 | 69 | 72 | > 63 |  |  |  |  | 11
O=S(=O)(Nc1ccc(-c2nc3cc(NS(=O)(=O)C(F)(F)F)ccc3o2)cc1)C(F)(F)F |  |  |  |  | inactive | inactive | inactive | inactive | 
Nc1cccc(S(=O)(=O)Nc2ccc(-c3nc4cc(NS(=O)(=O)c5cccc(N)c5)ccc4o3)cc2)c1 |  |  |  |  | inactive | inactive | inactive | inactive | 
COC(=O)c1ccc(S(=O)(=O)Nc2ccc(-c3nc4cc(NS(=O)(=O)c5ccc(C(=O)OC)cc5)ccc4o3)cc2)cc1 |  |  |  |  | inactive | inactive | inactive | inactive | 
O=S(=O)(Nc1ccc(-c2nc3cc(NS(=O)(=O)c4ccccc4O)ccc3o2)cc1)c1ccccc1O |  |  |  |  | inactive | inactive | inactive | inactive | 
Nc1ccc(S(=O)(=O)Nc2ccc(-c3nc4cc(NS(=O)(=O)c5ccc(N)cc5)ccc4o3)cc2)cc1 |  |  |  |  | inactive | inactive | inactive | inactive | 
N#Cc1cccc(S(=O)(=O)Nc2ccc(-c3nc4cc(NS(=O)(=O)c5cccc(C#N)c5)ccc4o3)cc2)c1 |  |  |  |  | inactive | inactive | inactive | inactive | 
O=S(=O)(Nc1ccc(-c2nc3cc(NS(=O)(=O)c4ccc(Cl)s4)ccc3o2)cc1)c1ccc(Cl)s1 | 4.6 | 49 | > 100 | 52 |  |  |  |  | 5.9

Source: ChEMBL document CHEMBL4152346, “Sulfonamido-2-arylbenzoxazole GroEL/ES Inhibitors as Potent Antibacterials against Methicillin-Resistant Staphylococcus aureus (MRSA)” (J Med Chem, 2018)
